Compound activity as filed in PubChem.
Sampled rows, rich in hits. Any-hit rate of the full collection: about 4.1%.
Efflux pump inh: inhibitors of Candida antifungal efflux pumps expressed in yeast; S. cerevisiae Candida pump triplex, Nile Red efflux; AID 485275; 330,000 tested, 0.44% active; inhibition, % at 10 µM;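 active = plate passing quality check with inhibition over a set limit, or well fluorescence over plate mean plus 4 SD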;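 also: Nile Red retained in pooled yeast measured as flow cytometry median fluorescence; 0% = buffer negative control and 100% = Enniatin B positive control; higher means more Nile Red kept so more efflux inhibition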
AHR activator: human AHR activation; AID 2796; 320,000 tested, 2.5% active; activation, % at 5 µM; P35869; AHR-responsive luciferase reporter cells, luminescence; in the data active = activation above about 47%;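 also: 0% = vehicle wells and 100% = reference agonist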
Target sequence (P35869 whole entry, looked up): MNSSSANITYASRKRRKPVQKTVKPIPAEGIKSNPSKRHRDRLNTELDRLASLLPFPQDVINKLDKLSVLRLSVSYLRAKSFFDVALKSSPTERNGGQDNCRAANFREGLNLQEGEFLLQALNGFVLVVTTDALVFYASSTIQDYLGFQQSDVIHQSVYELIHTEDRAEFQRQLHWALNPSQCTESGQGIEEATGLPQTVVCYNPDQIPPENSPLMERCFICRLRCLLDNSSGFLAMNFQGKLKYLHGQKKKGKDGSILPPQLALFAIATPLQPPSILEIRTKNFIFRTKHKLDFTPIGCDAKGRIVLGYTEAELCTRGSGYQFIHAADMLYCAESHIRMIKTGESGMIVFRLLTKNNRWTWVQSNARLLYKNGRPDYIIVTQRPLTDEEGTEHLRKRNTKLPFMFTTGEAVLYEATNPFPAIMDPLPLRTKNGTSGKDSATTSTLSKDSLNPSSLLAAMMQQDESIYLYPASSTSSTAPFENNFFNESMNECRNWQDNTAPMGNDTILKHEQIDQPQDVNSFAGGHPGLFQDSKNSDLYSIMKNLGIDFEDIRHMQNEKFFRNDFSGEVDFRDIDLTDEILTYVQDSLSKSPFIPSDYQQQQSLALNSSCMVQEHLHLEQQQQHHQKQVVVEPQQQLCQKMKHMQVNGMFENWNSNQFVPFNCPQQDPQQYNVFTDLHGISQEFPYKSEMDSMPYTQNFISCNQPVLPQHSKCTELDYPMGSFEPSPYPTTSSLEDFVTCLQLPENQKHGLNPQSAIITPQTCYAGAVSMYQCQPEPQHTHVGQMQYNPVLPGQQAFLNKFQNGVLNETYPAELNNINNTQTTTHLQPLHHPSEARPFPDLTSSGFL
SMARCA2 act: increases SMARCA2 function in MMTV reporter cells; 370,000 tested, 1% active; MG213 cells, MMTV-luciferase reporter, dexamethasone, overnight; activation, % at 9.1 µM; in the data active = activation above about 7.8%;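 also: 0% = vehicle wells and 100% = reference activator wells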
TAG inh: reduces triacylglycerol accumulation in H9c2 cells; Nile Red lipid (TAG) fluorescence; cells loaded with 200 µM oleic acid; inhibition, % at 12.5 µM; 230,000 tested, 0.66% active; AID 651582;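 active = pattern-corrected inhibition of lipid staining of at least 50% with the nuclear-stain viability signal not falling by more than 50%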;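 also: 0% = DMSO wells and 100% = triacsin C control wells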
TbMetRS inhib: blocks T. brucei methionyl-tRNA synthetase activity; purified T. brucei MetRS, ATP depletion, Kinase-Glo luminescence; inhibition, % at 11.9 µM; 360,000 tested, 0.4% active; AID 624268;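 active = inhibition above a per-plate cutoff of the control wells' mean inhibition plus 3 SD, cut at about 5.5% in these data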;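 also: 0% = DMSO wells median and 100% = median of wells with control inhibitor compound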
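Material: parasite MetRS enzyme / Replication: singlicate, one well per compound / Signal: luminescence of leftover ATP / Schedule: 2 h aminoacylation at 25 °C after 15 min preincubation / Medium: HEPES-MgCl2-KCl buffer plus DTT, spermine, BSA, pyrophosphatase / Doses: 11.9 µM single point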
Starred values were filed as active, the others as inactive; x = not tested or not shown.

SMILES	Efflux pump inh	AHR activator	SMARCA2 act	TAG inh	TbMetRS inhib
COc1ccccc1Cc1c(-c2cccc(Br)c2)nc2ccc(C)cn12	x	x	1	x	x
Cc1ccccc1OCc1nc2ccc(S(=O)(=O)N3CCOCC3)cc2[nH]1	0	6	-3	x	1
COc1ccc(NC(=O)CSc2nc(C)cc(=O)[nH]2)cc1OC	x	x	-5	x	x
NS(=O)(=O)c1ccc(C(=O)Nc2ccc(-c3nc4cccnc4s3)cc2)cc1	0	57*	6	2	0
Cn1c(O)c(N=Nc2ccccc2)c2ccccc21	0	55*	-3	x	-2
CCC(=O)c1ccc(Oc2nc3c(c(=O)n(C)c(=O)n3C)n2CC)cc1	0	61*	-2	-17	-2
c1ccc(-c2cnc(-c3ccccc3)nn2)cc1	0	26	7.9*	1	0
C[n+]1c2n(c3ccccc31)N=C(c1ccc(Cl)cc1)CS2	0	64*	-5	-114	0
COc1ccc(Cl)cc1NC(=O)CN(C)C(=O)c1sccc1-c1ccccc1	0	55*	3	-31	0
COc1ccc(-c2sc3ccccc3c2C#Cc2cncn2C)cc1	0	40	0	16	0
Cc1nc2ccccc2c(=O)n1NC(=O)c1ccco1	0	1	2	3	-1
O=S(=O)(c1ccc(Cl)s1)N1CCC(c2nc3ccccc3o2)CC1	x	x	-5	x	x
CCOc1ccc(C(=O)Nc2nnc(C(C)C)s2)cc1OCC	0	59*	-2	26	0
Fc1ccc(N2C(=S)SC(=Nc3ccccc3)C2=Nc2ccccc2)cc1	x	x	1	38	0
COc1ccc(-c2oc3ccc(N4CCOCC4)cc3c2C#CC2(O)CCCCC2)cc1	0	69*	1	7	0
COC(=O)[C@@]12CCCCC3=C1N(CCC3)C(=O)[C@H]2CC(=O)N1CCSCC1	x	x	-2	x	x
CCOC(=O)[C@@]12CCCC3=C1N(CCC3)C(=O)[C@H]2CC(=O)NCCCCc1ccccc1	x	x	1	x	x
Cc1oc2ccc(OCC(N)=O)cc2c1C(=O)OC(C)C	0	59*	0	4	-3
CC(C)CNc1ccc2c(c1)OC[C@@H](CC(C)C)NS2(=O)=O	x	x	-3	x	x
Cc1ccc(-n2c(Cc3cccs3)nnc2SCc2ccc([N+](=O)[O-])cc2)cc1	x	x	-5	x	x
CC1CC1C(=O)Nc1nc2ccc(Cl)cc2s1 (centres undefined)	0	67*	-2	14	0
O=C(Nc1ccc2c(c1)OCO2)OC1CCC12CCC(c1ccccc1)CC2 (centres undefined)	x	x	-2	x	x
O=C(Nc1ccc2c(c1)OCO2)N1CCCc2ccccc21	0	56*	2	-4	1
Cc1ccc(-n2c(SCC(=O)c3ccc(F)cc3)nnc2-c2cnccn2)cc1	x	x	-4	x	x
COc1cc(N/C(N)=N/c2nc(C)cc(C)n2)cc(OC)c1	0	65*	-2	x	0
SMILES	Efflux pump inh	AHR activator	SMARCA2 act	TAG inh	TbMetRS inhib
Cc1cc(Br)cc(C)c1OCC(=O)NNC(=O)c1cccs1	0	-1	0	x	1
Cc1cc(NC(=O)CCC(=O)N(Cc2ccco2)C(C(=O)NC2CCCCC2)c2cccs2)no1 (centres undefined)	0	0	-1	9	0
COc1cccc(C(=O)O/N=C(\N)c2ccc(C)cc2)c1	0	68*	2	x	-1
Cc1cc(C)n2ncc(C(=O)NCc3cccnc3)c2n1	0	68*	-1	3	0
CC(C)=CCCC1=CC[C@H]2[C@@H](C1)C(C(C)C)=CC(=O)[C@@]2(C)O	x	x	-6	x	x
CN(C)C(=O)CN1C(=O)NC2(CCCc3ccccc32)C1=O (centres undefined)	0	1	-2	5	-1
CCCC[C@@H](CCCc1ccc(F)cc1)CCC(=O)N(c1ccccc1)c1ccccc1	x	x	0	x	x
C/C(=N\Nc1nnc2c3ccccc3n(C)c2n1)c1ccc(C)o1	0	88*	-3	x	0
O=C(Nc1ccc2c(c1)OCO2)N1CCCC1	0	70*	-1	x	-1
CCNc1cccc2c1C(=O)N(C)C2=O	0	0	7.8*	x	-1
CCNC(=S)N(Cc1ccco1)Cc1cc2cc3c(cc2[nH]c1=O)OCCO3	0	71*	1	x	0
O=C1Cc2ccccc2C(=O)N1CCc1ccccc1	0	73*	0	-4	-1
CCC(C)c1ccc(O)c(NC(=O)c2cccnc2)c1 (centres undefined)	0	60*	-3	-6	0
O=C(CCNC(=O)c1ccccc1Cl)NNC(=O)c1ccccc1O	0	68*	-2	-2	0
N#C/C(=C(\O)Cc1ccccc1)c1nc2ccccc2[nH]1	0	50*	1	-12	-1
CC(C)CNC(=S)N(Cc1ccco1)Cc1cc2cc3c(cc2[nH]c1=O)OCCO3	0	54*	-4	x	0
O=C(NCC1CCN(C(=O)C(=O)c2cccs2)CC1)c1ccncc1	x	x	-4	x	x
O=C(CN1C(=O)c2ccccc2C1=O)c1ccccc1	0	33	3	x	-1
CCn1c(C)cc(/C=C2\NC(=O)N(CC(=O)Nc3ccc(F)cc3)C2=O)c1C	0	24	-2	-15	-1
N#Cc1cccc(CNCC(=O)N2CCC3(CC2)OCCO3)c1	x	x	-4	x	x
CC(=O)Nc1ccc(NC(=O)CSc2ncc(C(=O)Nc3ccc(Cl)cc3)c(=O)n2C)cc1	0	68*	x	-1	0
CN(Cc1ccccc1)C(=O)OCc1cn(Cc2ccc(C(F)(F)F)cc2)nn1	x	x	-3	x	x
Cc1[nH]c2ccccc2c1C(=O)C(=O)N1CCN(C)CC1	0	1	-1	-7	0
Cc1ccccc1-c1nnc(-c2ccc(Cl)cc2)o1	0	54*	4	x	-2
COc1ccc(S(=O)(=O)N2CCCc3nc(-c4ccccc4)ccc32)cc1	x	x	-3	x	x
CCCC(C)C(=O)NC1CCCCN(Cc2ccccc2C)C1=O (centres undefined)	x	x	0	x	x
CCN(CC)C(=O)CC[C@@H]1CC[C@]2(CCCN(S(C)(=O)=O)C2)O1	x	x	0	x	x
